# Tested on: Bacillus subtilis
# Test: Antimicrobial activity against Bacillus subtilis ATCC 6633 after 24 hrs by MTT assay
# Type: functional
# Conditions: ATCC 6633, 24 h
# Method in brief: (§1)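 MTT colorimetric broth microdilution in LB medium. Compounds serially diluted in sterile medium (50% v/v DMSO in PBS). Inoculum approx. 10⁵ cfu/mL, 37 °C for 24 h. Then 50 µL PBS with 2 mg/mL MTT added per well, 4–5 h at room temperature. After a further 12 h at room temperature, OD read at 550 nm to give MIC₅₀.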
row,SMILES,MIC50 [µg/mL]
1,O=C1OCC(N2CCCC2)=C1c1ccc(Cl)cc1,> 100
2,O=C1OCC(N2CCNCC2)=C1c1cccc(Cl)c1,> 100
3,CCCCNC1=C(c2cccc(Cl)c2)C(=O)OC1,> 100
4,O=C1OCC(NC2CCCCC2)=C1c1ccc(Br)cc1,86.7
5,NC[C@H]1O[C@H](O[C@H]2[C@H](O)[C@@H](O[C@H]3O[C@H](CO)[C@@H](O)[C@H](N)[C@H]3O)[C@H](N)C[C@@H]2N)[C@H](O)[C@@H](O)[C@@H]1O [KANAMYCIN],0.43
6,CCCNC1=C(c2ccc(Br)cc2)C(=O)OC1,> 100
7,CN(C)C1=C(c2ccc(Br)cc2)C(=O)OC1,> 100
8,CN1CCN(C2=C(c3cccc(Cl)c3)C(=O)OC2)CC1,> 100
9,O=C1OCC(NNc2ccc([N+](=O)[O-])cc2)=C1c1ccc(Br)cc1,9.5
10,O=C1OCC(N2CCOCC2)=C1c1cccc(Cl)c1,93.1
11,O=C1OCC(NCCN2CCOCC2)=C1c1cccc(Cl)c1,27.9
12,COc1ccc(C2=C(N3CCCCC3)COC2=O)cc1OC,> 100
13,O=C1OCC(N2CCCCC2)=C1c1cccc(Cl)c1,41.6
14,CCCCNC1=C(c2ccc(Br)cc2)C(=O)OC1,> 100
15,COc1ccc(C2=C(N3CCNCC3)COC2=O)cc1OC,> 100

# Tested on: Staphylococcus aureus
# Test: Antimicrobial activity against Staphylococcus aureus ATCC 25923 after 24 hrs by MTT assay
# Type: functional
# Conditions: ATCC 25923, 24 h
# Method in brief: as §1
row,SMILES,MIC50 [µg/mL]
1,O=C1OCC(N2CCCC2)=C1c1ccc(Cl)cc1,88.4
2,O=C1OCC(N2CCNCC2)=C1c1cccc(Cl)c1,37.4
3,CCCCNC1=C(c2cccc(Cl)c2)C(=O)OC1,> 100
4,O=C1OCC(NC2CCCCC2)=C1c1ccc(Br)cc1,27.8
5,NC[C@H]1O[C@H](O[C@H]2[C@H](O)[C@@H](O[C@H]3O[C@H](CO)[C@@H](O)[C@H](N)[C@H]3O)[C@H](N)C[C@@H]2N)[C@H](O)[C@@H](O)[C@@H]1O [KANAMYCIN],1
6,CCCNC1=C(c2ccc(Br)cc2)C(=O)OC1,87.2
7,CN(C)C1=C(c2ccc(Br)cc2)C(=O)OC1,> 100
8,CN1CCN(C2=C(c3cccc(Cl)c3)C(=O)OC2)CC1,65.2
9,O=C1OCC(NNc2ccc([N+](=O)[O-])cc2)=C1c1ccc(Br)cc1,0.42
10,O=C1OCC(N2CCOCC2)=C1c1cccc(Cl)c1,25.7
11,O=C1OCC(NCCN2CCOCC2)=C1c1cccc(Cl)c1,3.2
12,COc1ccc(C2=C(N3CCCCC3)COC2=O)cc1OC,> 100
13,O=C1OCC(N2CCCCC2)=C1c1cccc(Cl)c1,7.5
14,CCCCNC1=C(c2ccc(Br)cc2)C(=O)OC1,> 100
15,COc1ccc(C2=C(N3CCNCC3)COC2=O)cc1OC,> 100

# Tested on: Streptococcus pneumoniae
# Test: Antimicrobial activity against Streptococcus pneumoniae R6 by broth microdilution method
# Type: functional
# Conditions: not given
row,SMILES,MIC [µg/mL]
1,N[C@@H](Cc1ccc(O)cc1)C(=O)N[C@H](C(=O)O)[C@H]1[C@H](O)[C@](O)(CO)[C@@H](O)CN1O,> 64

# Tested on: not listed separately
# Test: Inhibition of Staphylococcus aureus tyrosyl-tRNA synthetase by aminoacylation assay
# Conditions: not given
# Method in brief: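 S. aureus TyrRS overexpressed in E. coli and purified (~98% by SDS–PAGE). Enzyme (0.2 nM) preincubated with a range of inhibitor concentrations for 10 min at room temperature, then prewarmed mix added at 37 °C. TCA-precipitated charged tRNA counted by scintillation; IC₅₀ is the concentration halving activity.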
row,SMILES,IC50 [nM]
1,O=C1OCC(NC2CCCCC2)=C1c1ccc(Br)cc1,14500
2,O=C1OCC(NNc2ccc([N+](=O)[O-])cc2)=C1c1ccc(Br)cc1,120
3,O=C1OCC(N2CCOCC2)=C1c1cccc(Cl)c1,10800
4,O=C1OCC(NCCN2CCOCC2)=C1c1cccc(Cl)c1,860
5,N[C@@H](Cc1ccc(O)cc1)C(=O)N[C@H](C(=O)O)[C@H]1[C@H](O)[C@](O)(CO)[C@@H](O)CN1O,3
6,O=C1OCC(N2CCCCC2)=C1c1cccc(Cl)c1,2800

# Tested on: Candida albicans
# Test: Antimicrobial activity against Candida albicans ATCC 10231 after 48 hrs by MTT assay
# Type: functional
# Conditions: ATCC 10231, 48 h
# Method in brief: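 Antifungal MTT colorimetric microdilution in RPMI-1640 medium. Compounds serially diluted in sterile medium (50% v/v DMSO in PBS). Inoculum approx. 10⁵ cfu/mL, plates at 27 °C for 48 h. Then PBS with 2 mg/mL MTT added, 4–5 h at room temperature. After a further 12 h, OD read at 550 nm to give MIC₅₀.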
row,SMILES,MIC50 [µg/mL]
1,CC(=O)N1CCN(c2ccc(OCC3COC(Cn4ccnc4)(c4ccc(Cl)cc4Cl)O3)cc2)CC1 (configuration not stated) [KETOCONAZOLE],4.4
2,O=C1OCC(N2CCCC2)=C1c1ccc(Cl)cc1,> 100
3,O=C1OCC(N2CCNCC2)=C1c1cccc(Cl)c1,> 100
4,CCCCNC1=C(c2cccc(Cl)c2)C(=O)OC1,9.08
5,O=C1OCC(NC2CCCCC2)=C1c1ccc(Br)cc1,62.8
6,CCCNC1=C(c2ccc(Br)cc2)C(=O)OC1,> 100
7,CN(C)C1=C(c2ccc(Br)cc2)C(=O)OC1,> 100
8,CN1CCN(C2=C(c3cccc(Cl)c3)C(=O)OC2)CC1,> 100
9,O=C1OCC(NNc2ccc([N+](=O)[O-])cc2)=C1c1ccc(Br)cc1,5.2
10,O=C1OCC(N2CCOCC2)=C1c1cccc(Cl)c1,74.6
11,O=C1OCC(NCCN2CCOCC2)=C1c1cccc(Cl)c1,21.3
12,COc1ccc(C2=C(N3CCCCC3)COC2=O)cc1OC,> 100
13,O=C1OCC(N2CCCCC2)=C1c1cccc(Cl)c1,33.1
14,CCCCNC1=C(c2ccc(Br)cc2)C(=O)OC1,> 100
15,COc1ccc(C2=C(N3CCNCC3)COC2=O)cc1OC,> 100

# Tested on: Escherichia coli
# Test: Antimicrobial activity against Escherichia coli ATCC 35218 after 24 hrs by MTT assay
# Type: functional
# Conditions: ATCC 35218, 24 h
# Method in brief: as §1
row,SMILES,MIC50 [µg/mL]
1,CC1(C)S[C@@H]2[C@H](NC(=O)Cc3ccccc3)C(=O)N2[C@H]1C(=O)O [PENICILLIN G],2.5

# Same assay, conditions: ATCC 35218, 24 h, read-out: MIC50
row,SMILES,MIC50 [µg/mL]
1,O=C1OCC(N2CCCC2)=C1c1ccc(Cl)cc1,> 100
2,O=C1OCC(N2CCNCC2)=C1c1cccc(Cl)c1,> 100
3,CCCCNC1=C(c2cccc(Cl)c2)C(=O)OC1,> 100
4,O=C1OCC(NC2CCCCC2)=C1c1ccc(Br)cc1,> 100
5,CCCNC1=C(c2ccc(Br)cc2)C(=O)OC1,> 100
6,CN(C)C1=C(c2ccc(Br)cc2)C(=O)OC1,> 100
7,CN1CCN(C2=C(c3cccc(Cl)c3)C(=O)OC2)CC1,> 100
8,O=C1OCC(NNc2ccc([N+](=O)[O-])cc2)=C1c1ccc(Br)cc1,79.4
9,O=C1OCC(N2CCOCC2)=C1c1cccc(Cl)c1,> 100
10,O=C1OCC(NCCN2CCOCC2)=C1c1cccc(Cl)c1,> 100
11,COc1ccc(C2=C(N3CCCCC3)COC2=O)cc1OC,> 100
12,O=C1OCC(N2CCCCC2)=C1c1cccc(Cl)c1,> 100
13,CCCCNC1=C(c2ccc(Br)cc2)C(=O)OC1,> 100
14,COc1ccc(C2=C(N3CCNCC3)COC2=O)cc1OC,> 100
